Tests used:
[1] = In vivo pharmacokinetic parameters; conditions: parent 8b in rat after oral administration of the 8b salt, 20 mg/kg
Method in brief: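 Rats dosed orally at 20 mg/kg with the test form; parent compound measured in plasma. Parameters derived: Cmax, Tmax, half-life, volume of distribution, AUC0-t and calculated total clearance (ClT).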

[2] = Human liver microsomal incubations; type: in vitro ADME
Method in brief: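 Test compound at 1 µM incubated with human liver microsomes (1 mg/mL) plus NADPH; samples taken at 0, 10, 30 and 60 min; parent compound remaining measured.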

[3] = tested on: 3D7 strain of P. falciparum; assay: In vitro antimalarial activity versus 3D7 Plasmodium falciparum; type: cell-based; conditions: 3D7, read-out: IC50 (nM) 3D7 ± SD, 3D7 strain of P. falciparum

| ClT [1] [mL/h/kg] | parent compound present after 60 min incubation ([2]; 1 μM, human liver microsomes 1 mg/mL, NADPH, 60 min) | CLint scaled at 1 µM ([2]; human, liver microsomes) [mL/min/kg] | Compound | IC50 [3] [nM] |
| --- | --- | --- | --- | --- |
| 276.3 | Greater than 60% | 1.78 | Cc1c(-c2ccc(-c3ccc(OC(F)(F)F)cc3)nc2)[nH]c2ccccc2c1=O [8b] | – |
| – | – | – | CCOC(=O)c1c(-c2ccc(-c3ccc(OC(F)(F)F)cc3)nc2)[nH]c2ccccc2c1=O [compound 21] | 103 |
| – | – | – | O=c1c(CO)c(-c2ccc(-c3ccc(OC(F)(F)F)cc3)nc2)[nH]c2ccccc12 [compound 22] | 987 |

Reference: article PMC3351724 (Journal of Medicinal Chemistry, 2012)
